Converted amounts (≈) assume the structure as drawn. The source made the active and inactive calls. No cut-off for these calls is given here. Non-standard residues stand in square brackets, D forms with d. Residues, ends and D or L forms follow the SMILES beside them. Cha = N[C@@H](CC1CCCCC1)C(=O)O; Dab = NCC[C@H](N)C(=O)O Where only a bound is given, the exact number is not on record here.

Assay [1] concerns Staphylococcus aureus. The assay can be described thus: Antibiofilm activity against methicillin-resistant Staphylococcus aureus LAC established catheter-associated biofilm model at 5 times MIC after 72 hrs relative to control. It counts as functional.
Assay [2] concerns Staphylococcus aureus. In words: Antibacterial activity against Staphylococcus aureus ATCC 29213 after 18 to 20 hrs by broth microdilution method. It counts as functional. The method, boiled down:
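Broth microdilution in tryptic soy broth: 2-fold dilutions mixed 1:1 with ~1.5 × 10^5 CFU/mL inoculum, final 0.5–32 μg/mL; 37 °C, 18–20 h. MIC taken as lowest concentration giving no visible growth. At least three independent experiments, one replicate each.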
Background: In broth dilution the organism is exposed to a series of concentrations in liquid medium.

The subject of assay [3] is Klebsiella pneumoniae. The assay can be described thus: Bactericidal activity against Klebsiella pneumoniae ATCC 13883. It is filed as functional. The settings on record: read-out: MBC99.9. The essentials: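 MBC from MIC plates at end point: 50 μL from each well with no visible growth plated on tryptic soy agar and counted. MBC taken as lowest concentration giving ≥99.9% fall in viable count relative to initial inoculum. Three independent experiments, one replicate each.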

The test system of assay [4] is Staphylococcus aureus. The assay can be described thus: Bactericidal activity against methicillin-resistant Staphylococcus aureus ATCC 43300. It counts as functional. To be noted: read-out: MBC99.9. The method, boiled down: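 MBC taken at the end of the MIC test: 50 μL from each well without visible growth plated on tryptic soy agar. MBC = lowest concentration giving ≥99.9% reduction in viable cells relative to the initial inoculum. Three independent experiments, one replicate each.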

Assay [5] deals with Pseudomonas aeruginosa. In words: Bactericidal activity against Pseudomonas aeruginosa ATCC 27853 at 32 ug/ml after 2 hrs by time-kill assay relative to control. It is filed as functional. The method, boiled down: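 Time-kill at 8, 16 and 32 μg/mL; survivors counted on tryptic soy agar at 0, 2, 4, 6 and 24 h. Three independent experiments, one replicate each.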
Assay [6] has as its system Escherichia coli. The assay can be described thus: Antibacterial activity against Escherichia coli ATCC 25922 after 18 to 20 hrs in presence of 95% serum by broth microdilution method. It is filed as functional. The method, boiled down: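 Same microdilution with human serum as medium: compound 2-fold diluted in 100% serum, mixed 1:1 with 90% serum holding ~1.5 × 10^5 CFU/mL, giving 95% serum and final 0.5–64 μg/mL. MIC read as no visible growth after incubation as for the broth test.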

In assay [7] the test system is Escherichia coli. In words: Antibacterial activity against Escherichia coli ATCC 25922 in presence of 100% serum measured immediately post compound addition in serum by broth microdilution method. It is filed as functional. The method, boiled down:
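Serum stability: compound added to 100% human serum at final 64 μg/mL, held at 37 °C, sampled at 0, 6, 12 and 24 h. […] Residual activity compared with untreated control.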

For assay [8], the system named is Escherichia coli. The assay can be described thus: Antibacterial activity against carbapenem-resistant Escherichia coli clinical isolate expressing beta-lactamase NDM after 18 to 20 hrs by broth microdilution method. It is filed as functional. The method, boiled down: (§1)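 Broth microdilution in tryptic soy broth: 2-fold dilutions mixed 1:1 with ~1.5 × 10^5 CFU/mL bacterial suspension in TSB, final 0.5–32 μg/mL, 37 °C for 18–20 h. MIC = lowest concentration with no visible growth. At least three independent experiments, one replicate each.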

The test system of assay [9] is Klebsiella pneumoniae. The assay can be described thus: Antibacterial activity against carbapenem-resistant Klebsiella pneumoniae clinical isolate expressing beta-lactamase NDM, OXA-181 after 18 to 20 hrs by broth microdilution method. It is filed as functional. The essentials: as §1
Assay [10] has as its system Escherichia coli. The assay can be described thus: Antibacterial activity against polymyxin-resistant Escherichia coli UAMS-ECPR2 after 18 to 20 hrs by broth microdilution method. It counts as functional. The essentials: as §1
The test system of assay [11] is Staphylococcus aureus. The assay can be described thus: Antibiofilm activity against methicillin-resistant Staphylococcus aureus LAC established catheter-associated biofilm model at 20 times MIC after 72 hrs relative to control. It is filed as functional.
Assay [12] concerns Pseudomonas aeruginosa. In words: Antibiofilm activity against Pseudomonas aeruginosa ATCC 27853 established catheter-associated biofilm model at 40 times MIC after 72 hrs relative to control. It counts as functional.
The test system of assay [13] is Pseudomonas aeruginosa. The assay can be described thus: Bactericidal activity against Pseudomonas aeruginosa ATCC 27853 at 16 ug/ml after 60 mins in presence of LPS. It is filed as functional. The method, boiled down: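 P. aeruginosa at ~10^6 CFU/mL in TSB with E. coli O111:B4 LPS (final 10, 25, 50 or 100 μg/mL), then compound at final 16 μg/mL. Incubated 37 °C, 200 rpm, 60 min; survivors counted on TSA. Three independent experiments, one replicate each.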

In assay [14] the test system is Staphylococcus aureus. In words: Bactericidal activity against Staphylococcus aureus ATCC 29213 at 32 ug/ml after 60 mins in presence of LTA. It counts as functional. The essentials: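 S. aureus at ~10^6 CFU/mL mixed with S. aureus LTA (final 10, 25, 50 or 100 μg/mL), then compound at final 32 μg/mL. Incubated 37 °C, 200 rpm, 60 min; survivors counted on TSA. Four independent experiments, one replicate each.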

Assay [15] relates to Klebsiella pneumoniae. In words: Antibacterial activity against polymyxin-resistant Klebsiella pneumoniae AR 0109 after 18 to 20 hrs by broth microdilution method.

A word on the MIC: it is the lowest concentration that inhibits growth of the organism. As to `CC(C)C[C@H](NC(=O)[C@@H](Cc1ccccc1)NC(=O)[C@H](CCN)NC(=O)[C@H](Cc1ccccc1)NC(=O)[C@H](CCN)NC(=O)[C@@H](N)CC1CCCCC1)C(=O)N[C@@H](CCN)C(=O)N[C@H](CC(C)C)C(=O)N[C@@H](Cc1ccccc1)C(=O)N[C@@H](CO)C(N)=O` (H-[Cha][Dab]F[Dab][dF]L[Dab][dL]FS-NH2), the Activity is reported as 3 deltalog10CFU/ml with Staphylococcus aureus [1], 5.1 deltalog10CFU/ml in the assay with Pseudomonas aeruginosa [5], 5 deltalog10CFU/ml with Staphylococcus aureus [11] and 2.6 deltalog10CFU/ml in the assay with Pseudomonas aeruginosa [12]. For the same molecule, the MIC is 2 to 4 µg/mL (≈ 1.63 to 3.26 µM) in the assay with Staphylococcus aureus [2]; 8 µg/mL with Escherichia coli [6]; 4 to 8 µg/mL in the assay with Escherichia coli [7]; 0.5 µg/mL (≈ 0.408 µM) in the assay with Escherichia coli [8]; 0.5 to 2 µg/mL (≈ 0.408 to 1.63 µM) against Klebsiella pneumoniae [9]; below 0.5 µg/mL in the assay on Escherichia coli [10]. Besides, the MIC against Klebsiella pneumoniae [15] lay in the range of 4 to 8 µg/mL (≈ 3.26 to 6.53 µM). In addition, the values for the MBC with Klebsiella pneumoniae [3] and in the assay on Staphylococcus aureus [4] were 4 µg/mL (≈ 3.26 µM) and 8 µg/mL (≈ 6.53 µM), respectively. For the same molecule, the result in the assay on Pseudomonas aeruginosa [13] and in the assay on Staphylococcus aureus [14] was inactive.

The values are drawn from ChEMBL document CHEMBL4052819 (2017).
